Results taken from ChEMBL document CHEMBL3877308, “Design, synthesis and in vitro biological evaluation of oligopeptides targeting E. coli type I signal peptidase (LepB)” (Bioorg Med Chem, 2017).
Values after ≈ are worked out from the molar mass of the structure shown.

Experiments:
[1] = target: Signal peptidase I (Escherichia coli K-12) (UniProt P00803); test: (§1) Inhibition of full length Escherichia coli His6-tagged LepB expressed in Escherichia coli C43(DE3) assessed as residual activity at 2.5 uM using dabcyl-VEVGGTATAGAFSRPGLE-(EDANS) as substrate preincubated for 10 mins followed by substrate addition measured for 2 hrs by FRET assay relative to control
Summary of the method: (§2)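 Enzyme came from the membrane fraction, extracted with 1% reduced Triton X-100 and purified by metal-chelation chromatography in 0.5% detergent. FRET pair was dabcyl acceptor and EDANS donor. EcLepB (final about 50 nM) was pre-incubated with compound 10 min at 22 °C. Reaction was then run with 8 µM substrate, following the linear fluorescence increase at 22 °C for 2 h.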

Escherichia coli [2] = test: Antibacterial activity against Escherichia coli D22 harboring lpxC mutant after 16 to 20 hrs by broth microdilution assay; format: functional
Summary of the method: (§3)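 Broth microdilution MIC in cation-adjusted Mueller-Hinton II medium, following EUCAST and CLSI guidelines; tested on a panel of Gram-negative strains plus S. aureus ATCC 29213 (wild-type).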

[3] = target: Signal peptidase I (Escherichia coli K-12) (UniProt P00803); test: as §1, with “0.02” for “2.5”; summary of the method: as §2
[4] = target: Signal peptidase I (Escherichia coli K-12) (UniProt P00803); test: as §1, with “0.078” for “2.5”; summary of the method: as §2
[5] = target: Signal peptidase I (Escherichia coli K-12) (UniProt P00803); test: as §1, with “1.25” for “2.5”; summary of the method: as §2
Escherichia coli [6] = test: Antibacterial activity against wild type Escherichia coli ATCC 25922 after 16 to 20 hrs by broth microdilution assay; format: functional
Summary of the method: (§4)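 MIC by broth microdilution in cation-adjusted Mueller-Hinton II medium, following EUCAST and CLSI guidelines; panel of Gram-negative strains plus S. aureus ATCC 29213.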

[7] = Cytotoxicity against human HepG2 cells assessed as reduction in cell viability after 72 hrs by fluorescein diacetate dye based fluorometric microculture assay; format: toxicity
Summary of the method: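 FMCA on HepG2 cells read at 72 h. Survival index (%) is fluorescence in test wells as percent of control cultures, with blank values subtracted. IC50 was obtained by non-linear regression of log concentration-effect curves.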

[8] = Hemolytic activity against human RBC at 100 uM after 45 mins by spectrophotometric method relative to control; format: ADME, cell-based, Erythrocyte; details: red blood cells (RBC), read-out: Activity
Summary of the method: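 Hemolysis was tested using red blood cells from heparinized human blood.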

Klebsiella pneumoniae = test: Antibacterial activity against wild type Klebsiella pneumoniae […] after 16 to 20 hrs by broth microdilution assay; format: functional; summary of the method: as §4
Acinetobacter baumannii = test: Antibacterial activity against wild type Acinetobacter baumannii ATCC 19606 after 16 to 20 hrs by broth microdilution assay; format: functional; summary of the method: as §4
[9] = target: Signal peptidase I (Escherichia coli K-12) (UniProt P00803); test: as §1, with “0.002” for “2.5”; summary of the method: as §2
Pseudomonas aeruginosa [10] = test: Antibacterial activity against wild type Pseudomonas aeruginosa PAO1 after 16 to 20 hrs by broth microdilution assay; format: functional; summary of the method: as §4
[11] = target: Signal peptidase I (Escherichia coli K-12) (UniProt P00803); test: as §1, with “0.0005” for “2.5”; summary of the method: as §2
[12] = target: Signal peptidase I (Escherichia coli K-12) (UniProt P00803); test: as §1, with “0.039” for “2.5”; summary of the method: as §2
[13] = target: Signal peptidase I (Escherichia coli K-12) (UniProt P00803); test: as §1, with “0.005” for “2.5”; summary of the method: as §2
[14] = target: Signal peptidase I (Escherichia coli K-12) (UniProt P00803); test: as §1, with “0.156” for “2.5”; summary of the method: as §2
[15] = target: Signal peptidase I (Escherichia coli K-12) (UniProt P00803); test: as §1, with “0.001” for “2.5”; summary of the method: as §2
[16] = target: Signal peptidase I (Escherichia coli K-12) (UniProt P00803); test: Inhibition of full length Escherichia coli His6-tagged LepB expressed in Escherichia coli C43(DE3) assessed as residual activity at 5 uM using dabcyl-VEVGGTATAGAFSRPGLE-(EDANS) as substrate preincubated for 10 mins followed by substrate addition measured for 2 hrs by FRET assay relative to control; summary of the method: as §2
[17] = target: Signal peptidase I (Escherichia coli K-12) (UniProt P00803); test: as §1, with “0.01” for “2.5”; summary of the method: as §2
[18] = target: Signal peptidase I (Escherichia coli K-12) (UniProt P00803); test: as §1, with “0.313” for “2.5”; summary of the method: as §2
[19] = target: Signal peptidase I (Escherichia coli K-12) (UniProt P00803); test: Inhibition of full length Escherichia coli His6-tagged LepB expressed in Escherichia coli C43(DE3) at 100 uM using dabcyl-VEVGGTATAGAFSRPGLE-(EDANS) as substrate preincubated for 10 mins followed by substrate addition measured for 2 hrs by FRET assay relative to control; summary of the method: as §2
Escherichia coli [20] = test: Antibacterial activity against Escherichia coli CH3130 harboring tolC deletion mutant after 16 to 20 hrs by broth microdilution assay; format: functional; summary of the method: as §3
Pseudomonas aeruginosa [21] = test: Antibacterial activity against wild type Pseudomonas aeruginosa PAO750 harboring efflux defective mutant after 16 to 20 hrs by broth microdilution assay; format: functional; summary of the method: as §3
Signal peptidase I = Signal peptidase I (Escherichia coli K-12, UniProt P00803); test: Inhibition of full length Escherichia coli His6-tagged LepB expressed in Escherichia coli C43(DE3) using dabcyl-VEVGGTATAGAFSRPGLE-(EDANS) as substrate preincubated for 10 mins followed by substrate addition measured for 2 hrs by FRET assay
Summary of the method: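 Enzyme extracted from the membrane fraction with 1% reduced Triton X-100 and purified by metal-chelation chromatography in 0.5% detergent. Enzyme (final ~50 nM) was pre-incubated with compound for 10 min at 22 °C. The linear rise in EDANS donor fluorescence (dabcyl acceptor) was then followed at 22 °C for 2 h. IC50 came from non-linear regression of sigmoidal rate-versus-concentration curves.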

[22] = target: Signal peptidase I (Escherichia coli K-12) (UniProt P00803); test: as §1, with “0.625” for “2.5”; summary of the method: as §2
[23] = target: Signal peptidase I (Escherichia coli K-12) (UniProt P00803); test: (§5) Inhibition of full length Escherichia coli His6-tagged LepB expressed in Escherichia coli C43(DE3) assessed as residual activity at 10 uM using dabcyl-VEVGGTATAGAFSRPGLE-(EDANS) as substrate preincubated for 10 mins followed by substrate addition measured for 2 hrs by FRET assay relative to control; summary of the method: as §2
Staphylococcus aureus = test: Antibacterial activity against wild type Staphylococcus aureus ATCC 29213 after 16 to 20 hrs by broth microdilution assay; format: functional; summary of the method: as §4
[24] = target: Signal peptidase I (Escherichia coli K-12) (UniProt P00803); test: as §5, with “at 0.0977” for “at 10”; summary of the method: as §2
[25] = target: Signal peptidase I (Escherichia coli K-12) (UniProt P00803); test: as §5, with “at 0.781” for “at 10”; summary of the method: as §2
[26] = target: Signal peptidase I (Escherichia coli K-12) (UniProt P00803); test: as §5, with “at 6.25” for “at 10”; summary of the method: as §2
[27] = target: Signal peptidase I (Escherichia coli K-12) (UniProt P00803); test: as §5, with “at 0.195” for “at 10”; summary of the method: as §2
[28] = target: Signal peptidase I (Escherichia coli K-12) (UniProt P00803); test: as §5, with “at 12.5” for “at 10”; summary of the method: as §2
[29] = target: Signal peptidase I (Escherichia coli K-12) (UniProt P00803); test: Inhibition of full length Escherichia coli His6-tagged LepB expressed in Escherichia coli C43(DE3) assessed as residual activity at 25 uM using dabcyl-VEVGGTATAGAFSRPGLE-(EDANS) as substrate preincubated for 10 mins followed by substrate addition measured for 2 hrs by FRET assay relative to control; summary of the method: as §2
[30] = target: Signal peptidase I (Escherichia coli K-12) (UniProt P00803); test: Inhibition of full length Escherichia coli His6-tagged LepB expressed in Escherichia coli C43(DE3) assessed as residual activity at 100 uM using dabcyl-VEVGGTATAGAFSRPGLE-(EDANS) as substrate preincubated for 10 mins followed by substrate addition measured for 2 hrs by FRET assay relative to control; summary of the method: as §2
[31] = target: Signal peptidase I (Escherichia coli K-12) (UniProt P00803); test: as §5, with “at 3.13” for “at 10”; summary of the method: as §2
[32] = target: Signal peptidase I (Escherichia coli K-12) (UniProt P00803); test: as §5, with “at 0.0244” for “at 10”; summary of the method: as §2
[33] = target: Signal peptidase I (Escherichia coli K-12) (UniProt P00803); test: as §5, with “at 0.391” for “at 10”; summary of the method: as §2
[34] = target: Signal peptidase I (Escherichia coli K-12) (UniProt P00803); test: as §5, with “at 1.56” for “at 10”; summary of the method: as §2
[35] = target: Signal peptidase I (Escherichia coli K-12) (UniProt P00803); test: Inhibition of full length Escherichia coli His6-tagged LepB expressed in Escherichia coli C43(DE3) assessed as residual activity at 50 uM using dabcyl-VEVGGTATAGAFSRPGLE-(EDANS) as substrate preincubated for 10 mins followed by substrate addition measured for 2 hrs by FRET assay relative to control; summary of the method: as §2
[36] = target: Signal peptidase I (Escherichia coli K-12) (UniProt P00803); test: as §5, with “at 0.0488” for “at 10”; summary of the method: as §2
[37] = target: Signal peptidase I (Escherichia coli K-12) (UniProt P00803); test: Potency index, ratio of decanoyl-PTANA-CHO IC50 to compound IC50 for full length Escherichia coli His6-tagged LepB expressed in Escherichia coli C43(DE3)

Chain of Signal peptidase I (P00803 whole entry): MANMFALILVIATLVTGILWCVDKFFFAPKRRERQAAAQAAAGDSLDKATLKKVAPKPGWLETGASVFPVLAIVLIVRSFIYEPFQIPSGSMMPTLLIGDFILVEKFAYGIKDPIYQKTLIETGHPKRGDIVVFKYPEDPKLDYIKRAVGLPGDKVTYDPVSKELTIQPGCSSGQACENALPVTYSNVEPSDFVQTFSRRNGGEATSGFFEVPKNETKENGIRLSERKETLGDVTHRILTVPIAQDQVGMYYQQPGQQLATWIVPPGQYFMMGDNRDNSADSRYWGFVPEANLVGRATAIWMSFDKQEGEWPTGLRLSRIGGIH
Chain of Signal peptidase I (Escherichia coli K-12) (P00803 whole entry): as above

| SMILES | Activity [1] | MIC (Escherichia coli [2]) | Activity [3] | Activity [4] | Activity [5] | MIC (Escherichia coli [6]) | IC50 at 72 h [7] | hemolysis at 0.75 h, 100 µM [8] | MIC (Klebsiella pneumoniae) | MIC (Acinetobacter baumannii) | Activity [9] | MIC (Pseudomonas aeruginosa [10]) | Activity [11] | Activity [12] | Activity [14] | inhibition [19] | MIC (Escherichia coli [20]) | MIC (Pseudomonas aeruginosa [21]) | IC50 (Signal peptidase I) | MIC (Staphylococcus aureus) | other results |
| --- | --- | --- | --- | --- | --- | --- | --- | --- | --- | --- | --- | --- | --- | --- | --- | --- | --- | --- | --- | --- | --- |
| CCCCCCc1ccc(-c2ccc(C(=O)N3CC(CN)C[C@H]3C(=O)N[C@H](C(=O)N[C@@H](C)C(=O)N[C@@H](CC(N)=O)C(=O)N[C@@H](C)B(O)O)[C@H](C)O)cc2)cc1 (stereo partly drawn) | 24.8% | 0.5 µg/mL (≈ 0.653 µM) | 36.2% | 25.7% | 28.4% | 16 µg/mL (≈ 20.9 µM) | 15.6 µM | 2.5% | 8 µg/mL (≈ 10.4 µM) | 8 µg/mL (≈ 10.4 µM) | 85.8% | 64 µg/mL (≈ 83.6 µM) | 88.8% | 27.7% | 27.4% | > 50% | 2 µg/mL (≈ 2.61 µM) | 4 µg/mL (≈ 5.22 µM) | 0.006 µM | 0.25 µg/mL (≈ 0.326 µM) | Activity [13]: 60.1%; Activity [15]: 86.8%; Activity [16]: 28.2%; Activity [17]: 51.8%; Activity [18]: 25.3%; Activity [22]: 25.1%; Activity [23]: 24.6% |
| CC(O)[C@H](NC(=O)[C@@H]1CCCN1)C(=O)N[C@@H](C)C(=O)N[C@@H](CC(N)=O)C(=O)N[C@@H](C)B1O[C@@H]2C[C@@H]3C[C@@H](C3(C)C)[C@]2(C)O1 (single isomer, unassigned) |  | > 64 µg/mL |  |  |  | > 64 µg/mL | > 64 µM |  | > 64 µg/mL | > 64 µg/mL |  | > 64 µg/mL |  |  |  | > 50% | > 64 µg/mL | > 64 µg/mL | 26 µM | > 64 µg/mL | Activity [24]: 96%; Activity [25]: 95%; Activity [26]: 85.8%; Activity [27]: 95.4%; Activity [28]: 67.2%; Activity [29]: 56.9%; Activity [30]: 25.1%; Activity [31]: 88.6%; Activity [32]: 92.7%; Activity [33]: 95%; Activity [34]: 90.7%; Activity [35]: 35.6%; Activity [36]: 96.7% |
| CCCCCCCCCC(=O)N1CCC[C@H]1C(=O)N[C@H](C(=O)N[C@@H](C)C(=O)N[C@@H](CC(N)=O)C(=O)N[C@@H](C)B1O[C@@H]2C[C@@H]3C[C@@H](C3(C)C)[C@]2(C)O1)[C@H](C)O | 17.2% | > 64 µg/mL | 66.8% | 36.4% | 16.9% | > 64 µg/mL | 7.8 µM | 0.4% | > 64 µg/mL | > 64 µg/mL | 81.9% | > 64 µg/mL | 82.6% | 47% | 29.6% | > 50% | > 64 µg/mL | > 64 µg/mL | 0.048 µM | 32 µg/mL (≈ 42.1 µM) | Activity [15]: 84.5%; Activity [16]: 10.6%; Activity [17]: 84.2%; Ratio IC50 [37]: 25; Activity [18]: 19.7%; Activity [22]: 18.1%; Activity [23]: 0.084% |
